ChEMBL document CHEMBL1155876 (J Med Chem, 2008)

Assays:
Aurora kinase A [1] = biological target: T1, Aurora kinase A (Homo sapiens, UniProt O14965); assay: Inhibition of Aurora A
T1 sequence (O14965 whole entry): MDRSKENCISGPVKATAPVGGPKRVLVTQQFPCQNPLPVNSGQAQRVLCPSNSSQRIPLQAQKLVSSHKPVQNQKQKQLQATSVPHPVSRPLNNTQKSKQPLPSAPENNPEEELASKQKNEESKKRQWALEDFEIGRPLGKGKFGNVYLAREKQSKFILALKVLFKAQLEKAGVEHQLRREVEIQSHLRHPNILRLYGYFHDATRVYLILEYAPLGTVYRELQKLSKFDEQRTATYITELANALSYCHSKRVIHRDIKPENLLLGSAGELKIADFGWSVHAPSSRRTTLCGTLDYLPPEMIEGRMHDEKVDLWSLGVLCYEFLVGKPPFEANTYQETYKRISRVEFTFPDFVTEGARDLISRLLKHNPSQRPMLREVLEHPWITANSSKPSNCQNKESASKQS

HT-29 = assay: Antiproliferative activity against human HT29 cells; format: functional, cell-based
Outline: (§1)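 HCT116, HT29 or MCF7 cells were seeded on day 0 in 1:1 Ham's F12/DMEM-high glucose with 10% FBS and 2 mM L-glutamine, then kept overnight at 37 °C in 5% CO2. On day 1, inhibitor in DMSO, diluted 20-fold in serum- and glutamine-free medium, was added. Viability was read on day 4 as total ATP by CellTiter-Glo luminescence.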

MCF7 = assay: Antiproliferative activity against human MCF7 cells; format: functional, cell-based; outline: as §1
[2] = Clearance in CD1 mouse 1 mg/kg, iv; format: ADME, organism-based; parameters: dose 1 mg/kg, route intravenous; settings: in vivo
Outline: (§2)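 A single 1 mg/kg iv dose was given. Vehicles: CD-1 mice (female, 3 per time point), 5% DMSO/5% Cremophor; SD rats (male, 3 per route), 80% PEG; beagles (male, 3 per route), 60% PEG. PK parameters were calculated from averaged serum levels (N = 3).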

Aurora kinase B [3] = biological target: T2, Aurora kinase B (Homo sapiens, UniProt Q96GD4); assay: Inhibition of Aurora B assessed as loss of phospho histone H3 in human HCT cells; format: cell-based
T2 sequence (Q96GD4 whole entry): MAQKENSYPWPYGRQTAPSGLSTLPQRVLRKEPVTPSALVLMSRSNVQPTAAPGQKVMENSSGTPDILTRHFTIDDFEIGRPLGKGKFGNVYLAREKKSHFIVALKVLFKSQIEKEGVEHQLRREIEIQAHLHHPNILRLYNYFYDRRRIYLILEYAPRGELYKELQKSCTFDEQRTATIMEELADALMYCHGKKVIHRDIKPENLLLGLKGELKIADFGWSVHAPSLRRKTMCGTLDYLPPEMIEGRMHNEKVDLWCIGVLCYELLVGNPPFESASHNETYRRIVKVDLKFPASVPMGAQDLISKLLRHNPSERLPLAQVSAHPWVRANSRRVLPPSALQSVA

[4] = biological target: Glycogen synthase kinase-3 beta (Homo sapiens, UniProt P49841); assay: Inhibition of GSK3-beta
Chain of Glycogen synthase kinase-3 beta (P49841 whole entry): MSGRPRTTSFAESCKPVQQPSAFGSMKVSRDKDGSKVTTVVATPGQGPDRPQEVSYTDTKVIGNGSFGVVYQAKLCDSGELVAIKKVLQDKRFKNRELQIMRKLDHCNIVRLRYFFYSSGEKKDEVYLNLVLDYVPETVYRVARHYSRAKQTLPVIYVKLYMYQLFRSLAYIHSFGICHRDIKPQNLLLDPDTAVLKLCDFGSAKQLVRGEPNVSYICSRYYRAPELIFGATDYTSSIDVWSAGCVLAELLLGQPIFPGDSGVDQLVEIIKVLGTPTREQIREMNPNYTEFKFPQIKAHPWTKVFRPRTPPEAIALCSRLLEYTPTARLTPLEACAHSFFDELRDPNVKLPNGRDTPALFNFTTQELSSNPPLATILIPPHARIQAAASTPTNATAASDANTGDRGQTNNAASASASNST

Aurora kinase B [5] = biological target: T2, Aurora kinase B; assay: Inhibition of Aurora B
[6] = biological target: Cyclin-dependent kinase 2 (Homo sapiens, UniProt P24941); assay: Inhibition of CDK2/CyclinA
Mus musculus [7] = assay: Toxicity in athymic mouse xenografted with human HCT116 cells assessed as bone marrow depletion at 10 mg/kg, po qd; format: organism-based, HCT-116; parameters: dose 10 mg/kg, route oral; settings: in vivo
Outline: (§3)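 Female athymic nude mice, 5 × 10^6 HCT-116 cells injected subcutaneously in the right flank. At a mean tumor volume of ~150 mm3, mice were randomized to groups (N = 10). Oral QD dosing at 0, 1, 2.5, 5 or 10 mg/kg as a suspension in 20% HP-β-cyclodextrin (100 µL). Three mice per group were taken for PD after 2 days; the rest were dosed for 21 days. Body weight was followed, with euthanasia at 20% weight loss.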

Mus musculus [8] = assay: Oral bioavailability in CD1 mouse 5 mg/kg; format: ADME, organism-based; settings: in vivo
Outline: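 Female CD-1 mice, three per time point. Oral dose 5 mg/kg as a solution in 80% polyethylene glycol; iv reference dose 1 mg/kg as a solution in 5% DMSO, 5% Cremophor. PK parameters calculated from mean serum levels (N = 3).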

[9] = biological target: Proto-oncogene tyrosine-protein kinase Src (Homo sapiens, UniProt P12931); assay: Inhibition of Src
Chain of Proto-oncogene tyrosine-protein kinase Src (P12931 2-536 limits assumed): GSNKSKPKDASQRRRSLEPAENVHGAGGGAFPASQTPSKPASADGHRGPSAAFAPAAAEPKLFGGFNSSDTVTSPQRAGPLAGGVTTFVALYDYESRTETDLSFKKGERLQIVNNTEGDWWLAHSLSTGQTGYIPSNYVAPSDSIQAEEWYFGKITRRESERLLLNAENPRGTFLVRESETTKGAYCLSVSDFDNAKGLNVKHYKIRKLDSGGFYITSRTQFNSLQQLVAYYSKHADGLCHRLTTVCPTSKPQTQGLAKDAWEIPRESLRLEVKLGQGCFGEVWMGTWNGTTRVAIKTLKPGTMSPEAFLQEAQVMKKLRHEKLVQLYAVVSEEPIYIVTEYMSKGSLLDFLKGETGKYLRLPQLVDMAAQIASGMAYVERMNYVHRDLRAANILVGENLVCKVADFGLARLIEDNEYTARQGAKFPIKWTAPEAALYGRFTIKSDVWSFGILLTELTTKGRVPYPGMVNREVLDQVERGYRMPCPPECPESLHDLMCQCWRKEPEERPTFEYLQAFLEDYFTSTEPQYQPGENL

[10] = biological target: Vascular endothelial growth factor receptor 2 (Homo sapiens, UniProt P35968); assay: Inhibition of KDR
Chain of Vascular endothelial growth factor receptor 2 (P35968 whole entry): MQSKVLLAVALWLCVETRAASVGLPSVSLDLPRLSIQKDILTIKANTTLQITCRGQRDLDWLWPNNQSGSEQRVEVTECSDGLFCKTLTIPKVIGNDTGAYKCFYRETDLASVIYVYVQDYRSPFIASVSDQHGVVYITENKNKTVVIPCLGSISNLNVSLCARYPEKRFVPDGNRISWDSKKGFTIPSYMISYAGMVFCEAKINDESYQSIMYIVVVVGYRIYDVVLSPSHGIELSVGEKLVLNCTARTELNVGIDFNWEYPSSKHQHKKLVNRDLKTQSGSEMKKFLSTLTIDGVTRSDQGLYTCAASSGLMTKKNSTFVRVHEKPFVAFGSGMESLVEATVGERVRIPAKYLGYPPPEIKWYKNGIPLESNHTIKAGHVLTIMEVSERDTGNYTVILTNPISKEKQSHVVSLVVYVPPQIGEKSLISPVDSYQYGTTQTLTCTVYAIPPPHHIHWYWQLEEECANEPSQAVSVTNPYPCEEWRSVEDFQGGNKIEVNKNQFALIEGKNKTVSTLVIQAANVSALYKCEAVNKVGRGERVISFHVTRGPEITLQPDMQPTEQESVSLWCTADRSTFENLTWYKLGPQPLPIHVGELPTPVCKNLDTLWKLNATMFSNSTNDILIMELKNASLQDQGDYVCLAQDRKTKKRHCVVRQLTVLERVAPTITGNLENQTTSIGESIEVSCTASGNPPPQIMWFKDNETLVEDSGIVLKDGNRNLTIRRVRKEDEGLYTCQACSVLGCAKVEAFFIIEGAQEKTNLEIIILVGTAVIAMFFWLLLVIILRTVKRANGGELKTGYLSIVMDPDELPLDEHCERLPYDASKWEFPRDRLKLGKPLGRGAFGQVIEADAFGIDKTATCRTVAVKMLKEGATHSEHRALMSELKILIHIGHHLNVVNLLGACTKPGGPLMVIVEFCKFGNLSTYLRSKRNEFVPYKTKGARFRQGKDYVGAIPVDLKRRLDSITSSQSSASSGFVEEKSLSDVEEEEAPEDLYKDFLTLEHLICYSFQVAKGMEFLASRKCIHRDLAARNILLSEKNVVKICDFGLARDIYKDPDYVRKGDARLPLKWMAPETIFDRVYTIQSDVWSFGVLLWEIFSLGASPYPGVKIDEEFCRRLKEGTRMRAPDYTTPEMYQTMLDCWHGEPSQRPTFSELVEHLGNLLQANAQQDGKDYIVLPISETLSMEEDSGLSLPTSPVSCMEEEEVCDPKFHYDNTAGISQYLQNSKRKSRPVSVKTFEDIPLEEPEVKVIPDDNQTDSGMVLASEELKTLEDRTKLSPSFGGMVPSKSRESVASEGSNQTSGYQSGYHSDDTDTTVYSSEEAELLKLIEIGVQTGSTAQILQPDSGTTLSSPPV

[11] = Oral bioavailability in Sprague-Dawley rat 5 mg/kg; format: ADME, organism-based; settings: in vivo
Outline: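 Male Sprague-Dawley rats, three per route. Oral dose 5 mg/kg as a solution in 80% PEG; iv dose 1 mg/kg, also as an 80% PEG solution. PK parameters calculated from averaged serum levels (N = 3).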

[12] = Oral bioavailability in Beagle dog 5 mg/kg; format: ADME, organism-based, Canis lupus familiaris; settings: in vivo
Outline: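 Three male beagles per route. Oral dose 5 mg/kg given as a solution in 80% PEG; iv comparator 1 mg/kg delivered in 60% PEG. Mean serum concentrations (N = 3) used to derive PK parameters.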

Aurora kinase A [13] = biological target: T1, Aurora kinase A; assay: Inhibition of Aurora A in human HCT cells assessed as loss of autophosphorylation of Aurora A; format: cell-based
Mus musculus [14] = assay: Toxicity in athymic mouse xenografted with human HCT116 cells assessed as gastrointestinal hypocellularity at 10 mg/kg, po qd; settings: in vivo
Aurora kinase B [15] = biological target: T2, Aurora kinase B; assay: Inhibition of Aurora B assessed as loss of phospho histone H3 in human […] cells; format: cell-based
Mus musculus [16] = assay: Toxicity in athymic mouse xenografted with human HCT116 cells assessed as loss of body weight at 10 mg/kg, po qd; format: organism-based, HCT-116; parameters: dose 10 mg/kg, route oral; settings: in vivo; outline: as §3
[17] = biological target: Receptor-type tyrosine-protein kinase FLT3 (Homo sapiens, UniProt P36888); assay: Inhibition of Flt3
Chain of Receptor-type tyrosine-protein kinase FLT3 (P36888 whole entry): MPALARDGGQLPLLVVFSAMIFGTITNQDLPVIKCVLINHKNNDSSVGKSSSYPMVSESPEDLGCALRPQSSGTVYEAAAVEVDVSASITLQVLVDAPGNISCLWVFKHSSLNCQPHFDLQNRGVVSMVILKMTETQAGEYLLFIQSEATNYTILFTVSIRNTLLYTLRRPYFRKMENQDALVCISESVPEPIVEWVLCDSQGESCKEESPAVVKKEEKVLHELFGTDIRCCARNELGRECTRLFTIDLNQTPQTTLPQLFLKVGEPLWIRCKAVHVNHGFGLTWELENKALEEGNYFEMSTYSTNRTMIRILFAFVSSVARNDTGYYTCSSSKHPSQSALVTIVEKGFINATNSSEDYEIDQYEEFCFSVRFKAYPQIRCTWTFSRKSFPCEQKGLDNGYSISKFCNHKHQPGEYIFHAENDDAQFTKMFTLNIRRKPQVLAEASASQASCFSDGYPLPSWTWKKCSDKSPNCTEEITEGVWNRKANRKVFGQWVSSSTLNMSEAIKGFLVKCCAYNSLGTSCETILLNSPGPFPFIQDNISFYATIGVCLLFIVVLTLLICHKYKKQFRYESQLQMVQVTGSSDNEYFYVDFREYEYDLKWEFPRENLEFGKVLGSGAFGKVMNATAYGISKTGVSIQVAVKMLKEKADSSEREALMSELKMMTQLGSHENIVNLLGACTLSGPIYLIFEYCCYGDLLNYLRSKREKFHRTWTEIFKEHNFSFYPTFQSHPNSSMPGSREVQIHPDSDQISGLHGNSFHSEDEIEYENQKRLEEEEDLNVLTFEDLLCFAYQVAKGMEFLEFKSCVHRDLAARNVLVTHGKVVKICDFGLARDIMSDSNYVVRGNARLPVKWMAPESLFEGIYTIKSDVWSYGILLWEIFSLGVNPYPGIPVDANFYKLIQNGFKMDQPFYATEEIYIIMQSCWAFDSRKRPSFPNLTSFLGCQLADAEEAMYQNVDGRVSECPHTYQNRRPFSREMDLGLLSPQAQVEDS

[18] = Clearance in Sprague-Dawley rat 1 mg/kg, iv; format: ADME, organism-based; parameters: dose 1 mg/kg, route intravenous; settings: in vivo; outline: as §2
[19] = biological target: Serine/threonine-protein kinase Chk1 (Homo sapiens, UniProt O14757); assay: Inhibition of Chk1
Chain of Serine/threonine-protein kinase Chk1 (O14757 whole entry): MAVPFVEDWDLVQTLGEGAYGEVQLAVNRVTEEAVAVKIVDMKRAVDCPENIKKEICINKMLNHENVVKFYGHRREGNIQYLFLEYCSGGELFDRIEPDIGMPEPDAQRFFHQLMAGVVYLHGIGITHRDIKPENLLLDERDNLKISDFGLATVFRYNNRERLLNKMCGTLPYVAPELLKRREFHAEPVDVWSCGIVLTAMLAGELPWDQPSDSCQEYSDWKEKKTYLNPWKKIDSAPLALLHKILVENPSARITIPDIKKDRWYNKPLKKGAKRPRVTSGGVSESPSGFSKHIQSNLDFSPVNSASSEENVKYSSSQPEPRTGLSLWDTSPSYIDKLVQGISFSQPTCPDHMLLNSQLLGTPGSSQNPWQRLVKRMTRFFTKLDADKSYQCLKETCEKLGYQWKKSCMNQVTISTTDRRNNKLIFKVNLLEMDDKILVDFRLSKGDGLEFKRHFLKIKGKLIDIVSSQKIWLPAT

[20] = Clearance in Beagle dog 1 mg/kg, iv; format: ADME, organism-based, Canis lupus familiaris; parameters: dose 1 mg/kg, route intravenous; settings: in vivo; outline: as §2
HCT-116 = assay: Antiproliferative activity against human HCT116 cells
[21] = AUClast in CD1 mouse at 30 mg/kg, po; format: ADME, organism-based; parameters: time 0 - last, dose 30 mg/kg, route oral; settings: plasma
[22] = Cmax in CD1 mouse at 30 mg/kg, po; format: ADME, organism-based; parameters: dose 30 mg/kg, route oral; settings: in vivo

IC50 (Aurora kinase A [1]) [nM] | IC50 (HT-29) [nM] | IC50 (MCF7) [nM] | IC50 (Aurora kinase B [5]) [nM] | Structure (SMILES) | also measured
2 | 30 | 100 | – | Cc1[nH]nc2c1CCCc1c-2[nH]c2cc3c(cc12)NC(=O)C3(C)C | –
– | – | – | 5 | CCN1C(=O)C(C)(C)c2cc3[nH]c4c(c3cc21)CCCc1c-4n[nH]c1C | clearance [2]: 25 mL/min/kg; IC50 (Aurora kinase B [3]): 310 nM; IC50 [4]: 7700 nM; IC50 [6]: 15000 nM; Activity (Mus musculus [7]): Toxic; F (Mus musculus [8]): 178%; IC50 [9]: 250 nM; IC50 [10]: 12 nM; bioavailability [11]: 97%; bioavailability [12]: 56%; IC50 (Aurora kinase A [13]): 160 nM; Activity (Mus musculus [14]): Toxic; IC50 (Aurora kinase B [15]): 100 nM; Activity (Mus musculus [16]): Toxic; IC50 [17]: 2 nM; clearance [18]: 22 mL/min/kg; IC50 [19]: 85 nM; clearance [20]: 34 mL/min/kg
5700 | – | – | – | CCOC(=O)c1[nH]nc2c1CCc1c-2[nH]c2ccccc12 | –
870 | > 20000 | > 20000 | 880 | Cc1[nH]nc2c1Cc1c-2[nH]c2ccccc12 | –
– | 150 | 48 | – | Cc1cc(Nc2cc(N3CCN(C)CC3)nc(Sc3ccc(NC(=O)C4CC4)cc3)n2)n[nH]1 [TOZASERTIB] | IC50 (HCT-116): 53 nM
110 | – | – | – | c1ccc2c3c([nH]c2c1)-c1n[nH]c(C2CC2)c1CC3 | –
300 | – | – | – | c1ccc2c3c([nH]c2c1)-c1n[nH]cc1CC3 | –
340 | – | – | – | OCc1[nH]nc2c1CCc1c-2[nH]c2ccccc12 | –
1100 | – | – | 510 | Cc1cc(-c2cc3ccccc3[nH]2)n[nH]1 | –
72 | 2600 | 1500 | 86 | Cc1[nH]nc2c1CCCc1c-2[nH]c2cc3c(cc12)C(C)(C)C(=O)N3 | –
51 | > 20000 | 4500 | 220 | Cc1[nH]nc2c1CCc1c-2[nH]c2ccccc12 | –
180 | – | – | 150 | Cc1cc(-c2nc3cc4c(cc3[nH]2)NC(=O)C4(C)C)n[nH]1 | AUC(0-t) [21]: 1.5 µM·h; Cmax [22]: 0.88 µM
42 | 2600 | 670 | 22 | Cc1[nH]nc2c1CCCC1c3ccccc3NC21 (stereo not given) | –
69 | – | – | 130 | CCN1C(=O)C(C)(C)c2cc3nc(-c4cc(C)[nH]n4)[nH]c3cc21 | AUC(0-t) [21]: 180 µM·h; Cmax [22]: 51 µM
